Converted amounts (≈) assume the structure as drawn. The source made the active and inactive calls. No cut-off for these calls is given here.
Experiments:
[1] = tested on: Mycobacterium tuberculosis; experiment: Antimycobacterial activity against multidrug-resistant Mycobacterium tuberculosis 08-0785 harboring gyrA Ala90Val mutant gene by resazurin microtiter assay; type: functional
How it was run: (§1)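 MIC was read by resazurin microtiter assay against ofloxacin, moxifloxacin and gatifloxacin. Isolates were used as fresh Löwenstein-Jensen subcultures kept at 37°C for no longer than 4 weeks.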

[2] = tested on: Mycobacterium tuberculosis; experiment: Antimycobacterial activity against multidrug-resistant Mycobacterium tuberculosis 08-0791 harboring gyrA Ala90Val mutant gene by resazurin microtiter assay; type: functional; how it was run: as §1
[3] = tested on: Mycobacterium tuberculosis; experiment: Antimycobacterial activity against multidrug-resistant Mycobacterium tuberculosis 08-0797 harboring gyrA Ala90Val mutant gene by resazurin microtiter assay; type: functional; how it was run: as §1
[4] = tested on: Mycobacterium tuberculosis; experiment: Antimycobacterial activity against multidrug-resistant Mycobacterium tuberculosis 99-1914 harboring gyrA Asp94Gly mutant gene by resazurin microtiter assay; type: functional; how it was run: as §1
[5] = tested on: Mycobacterium tuberculosis; experiment: Antimycobacterial activity against multidrug-resistant Mycobacterium tuberculosis 01-2230 harboring gyrA Asp94Gly mutant gene by resazurin microtiter assay; type: functional
How it was run: (§2)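 Isolates taken from fresh Löwenstein-Jensen subcultures grown at 37°C for at most 4 weeks. Drug stocks 1 mg/ml in 0.1 N NaOH, filter sterilized, stored at −20°C less than 2 months. MIC read by resazurin microtiter assay following a previously described protocol.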

[6] = tested on: Mycobacterium tuberculosis; experiment: Antimycobacterial activity against multidrug-resistant Mycobacterium tuberculosis 08-0810 harboring gyrA Asp94Tyr mutant gene by resazurin microtiter assay; type: functional; how it was run: as §1
[7] = tested on: Mycobacterium tuberculosis; experiment: Antimycobacterial activity against multidrug-resistant Mycobacterium tuberculosis 02-2399 harboring gyrA Asp94Tyr mutant gene by resazurin microtiter assay; type: functional; how it was run: as §2
[8] = tested on: Mycobacterium tuberculosis; experiment: Antimycobacterial activity against multidrug-resistant Mycobacterium tuberculosis 02-0319 harboring gyrA Asp94Ala mutant gene by resazurin microtiter assay; type: functional; how it was run: as §2
[9] = tested on: Mycobacterium tuberculosis; experiment: Antimycobacterial activity against multidrug-resistant Mycobacterium tuberculosis 04-0519 harboring gyrA Ala90Val and Asp94Asn mutant gene by resazurin microtiter assay; type: functional; how it was run: as §1
[10] = tested on: Mycobacterium tuberculosis; experiment: Antimycobacterial activity against Mycobacterium tuberculosis 08-0787 harboring gyrA Asp94His mutant gene and deletion of codons 678 and 679 in gyrB mutant gene by resazurin microtiter assay; type: functional; how it was run: as §2
[11] = tested on: Mycobacterium tuberculosis; experiment: Antimycobacterial activity against Mycobacterium tuberculosis 08-0745 harboring gyrA Asp89Asn mutant gene by resazurin microtiter assay; type: functional; how it was run: as §2
[12] = tested on: Mycobacterium tuberculosis; experiment: Antimycobacterial activity against multidrug-resistant Mycobacterium tuberculosis 01-2834 by resazurin microtiter assay; type: functional; how it was run: as §2
[13] = tested on: Mycobacterium tuberculosis; experiment: Antimycobacterial activity against multidrug-resistant Mycobacterium tuberculosis 08-0794 harboring gyrA Thr80Ala mutant gene by resazurin microtiter assay; type: functional; how it was run: as §1
[14] = tested on: Mycobacterium tuberculosis; experiment: Antimycobacterial activity against Mycobacterium tuberculosis 08-0773 harboring gyrA Pro8Ala mutant gene by resazurin microtiter assay; type: functional; how it was run: as §2
[15] = tested on: Mycobacterium tuberculosis; experiment: Antimycobacterial activity against Mycobacterium tuberculosis 08-0769 harboring gyrA putative promoter mutant gene by resazurin microtiter assay; type: functional; how it was run: as §2
[16] = tested on: Mycobacterium tuberculosis; experiment: Antimycobacterial activity against Mycobacterium tuberculosis 08-0771 harboring gyrA putative promoter mutant gene by resazurin microtiter assay; type: functional; how it was run: as §2
[17] = tested on: Mycobacterium tuberculosis; experiment: Antimycobacterial activity against multidrug-resistant Mycobacterium tuberculosis 08-0777 by resazurin microtiter assay; type: functional; how it was run: as §1
[18] = tested on: Mycobacterium tuberculosis; experiment: Antimycobacterial activity against Mycobacterium tuberculosis 00-0715 harboring gyrA Ala90Val mutant gene assessed as microbial susceptibility by agar proportion method; type: functional, organism-based
How it was run: (§3)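 Clinical isolates freshly subcultured on Löwenstein-Jensen medium, held at 37°C no longer than 4 weeks. Fluoroquinolone stocks 1 mg/ml in 0.1 N NaOH, filter sterilized, kept at −20°C under 2 months. Standard proportion method on 7H11 agar; breakpoints 2 mg/liter ofloxacin, 0.5 mg/liter moxifloxacin and gatifloxacin; scored susceptible or resistant.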

[19] = tested on: Mycobacterium tuberculosis; experiment: Antimycobacterial activity against multidrug-resistant Mycobacterium tuberculosis 03-0738 harboring gyrA Ala90Val mutant gene assessed as microbial susceptibility by agar proportion method; type: functional, organism-based
How it was run: (§4)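 Clinical isolates freshly subcultured on Löwenstein-Jensen medium at 37°C for no more than 4 weeks. Susceptibility by standard proportion method on 7H11 agar at breakpoints of 2 mg/liter ofloxacin and 0.5 mg/liter moxifloxacin and gatifloxacin. Drug stocks 1 mg/ml in 0.1 N NaOH, filter sterilized, held at −20°C under 2 months. Isolates scored susceptible or resistant.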

[20] = tested on: Mycobacterium tuberculosis; experiment: Antimycobacterial activity against multidrug-resistant Mycobacterium tuberculosis 08-0757 harboring gyrA Ala90Val mutant gene assessed as microbial susceptibility by agar proportion method; type: functional, organism-based; how it was run: as §4
[21] = tested on: Mycobacterium tuberculosis; experiment: Antimycobacterial activity against multidrug-resistant Mycobacterium tuberculosis 08-0785 harboring gyrA Ala90Val mutant gene assessed as microbial susceptibility by agar proportion method; type: functional, organism-based; how it was run: as §4
[22] = tested on: Mycobacterium tuberculosis; experiment: Antimycobacterial activity against multidrug-resistant Mycobacterium tuberculosis 99-1914 harboring gyrA Asp94Gly mutant gene assessed as microbial susceptibility by agar proportion method; type: functional, organism-based; how it was run: as §4
[23] = tested on: Mycobacterium tuberculosis; experiment: Antimycobacterial activity against Mycobacterium tuberculosis 02-1975 harboring gyrA Asp94Gly mutant gene assessed as microbial susceptibility by agar proportion method; type: functional, organism-based; how it was run: as §3
[24] = tested on: Mycobacterium tuberculosis; experiment: Antimycobacterial activity against multidrug-resistant Mycobacterium tuberculosis 01-2230 harboring gyrA Asp94Gly mutant gene assessed as microbial susceptibility by agar proportion method; type: functional, organism-based; how it was run: as §3
[25] = tested on: Mycobacterium tuberculosis; experiment: Antimycobacterial activity against multidrug-resistant Mycobacterium tuberculosis 08-0744 harboring gyrA Asp94Tyr mutant gene assessed as microbial susceptibility by agar proportion method; type: functional, organism-based; how it was run: as §4
[26] = tested on: Mycobacterium tuberculosis; experiment: Antimycobacterial activity against Mycobacterium tuberculosis 04-0649 harboring gyrA Asp94Asn mutant gene assessed as microbial susceptibility by agar proportion method; type: functional, organism-based; how it was run: as §3
[27] = tested on: Mycobacterium tuberculosis; experiment: Antimycobacterial activity against multidrug-resistant Mycobacterium tuberculosis 02-2399 harboring gyrA Asp94Tyr mutant gene assessed as microbial susceptibility by agar proportion method; type: functional, organism-based; how it was run: as §3
[28] = tested on: Mycobacterium tuberculosis; experiment: Antimycobacterial activity against Mycobacterium tuberculosis 08-0787 harboring gyrA Asp94His mutant gene assessed as microbial susceptibility and deletion of codons 678 and 679 in gyrB mutant gene assessed as microbial susceptibility by agar proportion method; type: functional, organism-based; how it was run: as §3
[29] = tested on: Mycobacterium tuberculosis; experiment: Antimycobacterial activity against multidrug-resistant Mycobacterium tuberculosis 01-2834 by agar proportion method; type: functional, organism-based; how it was run: as §3
[30] = tested on: Mycobacterium tuberculosis; experiment: Antimycobacterial activity against Mycobacterium tuberculosis 08-0815 harboring gyrA Thr80Ala and Ala90Gly mutant gene assessed as microbial susceptibility by agar proportion method; type: functional, organism-based; how it was run: as §3
[31] = tested on: Mycobacterium tuberculosis; experiment: Antimycobacterial activity against Mycobacterium tuberculosis 08-0773 harboring gyrA Pro8Ala mutant gene assessed as microbial susceptibility by agar proportion method; type: functional, organism-based; how it was run: as §3
[32] = tested on: Mycobacterium tuberculosis; experiment: Antimycobacterial activity against Mycobacterium tuberculosis 08-0771 harboring gyrA putative promoter mutant gene assessed as microbial susceptibility by agar proportion method; type: functional, organism-based; how it was run: as §3
[33] = tested on: Mycobacterium tuberculosis; experiment: Antimycobacterial activity against multidrug-resistant Mycobacterium tuberculosis 08-0746 assessed as microbial susceptibility by agar proportion method; type: functional, organism-based; how it was run: as §4
[34] = tested on: Mycobacterium tuberculosis; experiment: Antimycobacterial activity against multidrug-resistant Mycobacterium tuberculosis 08-0777 assessed as microbial susceptibility by agar proportion method; type: functional, organism-based; how it was run: as §4
[35] = tested on: Mycobacterium tuberculosis; experiment: Antimycobacterial activity against multidrug-resistant Mycobacterium tuberculosis 03-0738 harboring gyrA Ala90Val mutant gene by resazurin microtiter assay; type: functional; how it was run: as §1
[36] = tested on: Mycobacterium tuberculosis; experiment: Antimycobacterial activity against multidrug-resistant Mycobacterium tuberculosis 01-1647 harboring gyrA Ala90Val mutant gene by resazurin microtiter assay; type: functional; how it was run: as §2
[37] = tested on: Mycobacterium tuberculosis; experiment: Antimycobacterial activity against multidrug-resistant Mycobacterium tuberculosis 01-0930 harboring gyrA Ala90Val mutant gene by resazurin microtiter assay; type: functional; how it was run: as §2

COc1c(N2CCNC(C)C2)c(F)cc2c(=O)c(C(=O)O)cn(C3CC3)c12 (configuration not stated) [GATIFLOXACIN]
MIC [1]: 1 µg/mL (≈ 2.66 µM)
MIC [2]: 0.25 µg/mL (≈ 0.666 µM)
MIC [3]: 0.5 µg/mL (≈ 1.33 µM)
MIC [4]: 1 µg/mL (≈ 2.66 µM)
MIC [5]: 1 µg/mL (≈ 2.66 µM)
MIC [6]: 1 µg/mL (≈ 2.66 µM)
MIC [7]: 0.25 µg/mL (≈ 0.666 µM)
MIC [8]: 0.25 µg/mL (≈ 0.666 µM)
MIC [9]: >4 µg/mL
MIC [10]: 1 µg/mL (≈ 2.66 µM)
MIC [11]: 1 µg/mL (≈ 2.66 µM)
MIC [12]: 0.5 µg/mL (≈ 1.33 µM)
MIC [13]: <=0.062 mg/L
MIC [14]: <=0.062 mg/L
MIC [15]: 0.125 µg/mL (≈ 0.333 µM)
MIC [16]: 0.125 µg/mL (≈ 0.333 µM)
MIC [17]: ≤ 0.062 µg/mL
Activity [18]: inactive
Activity [19]: inactive
Activity [20]: inactive
Activity [21]: inactive
Activity [22]: inactive
Activity [23]: inactive
Activity [24]: inactive
Activity [25]: inactive
Activity [26]: inactive
Activity [27]: inactive
Activity [28]: inactive
Activity [29]: inactive
Activity [30]: Active
Activity [31]: Active
Activity [32]: Active
Activity [33]: Active
Activity [34]: Active
MIC [35]: 0.25 µg/mL (≈ 0.666 µM)
MIC [36]: 0.5 µg/mL (≈ 1.33 µM)
MIC [37]: 0.5 µg/mL (≈ 1.33 µM)

From ChEMBL document CHEMBL1649247, “Fluoroquinolone resistance in Mycobacterium tuberculosis and mutations in gyrA and gyrB” (2009)
